This passage reports inhibition, IC50 and Ki results from ChEMBL document CHEMBL1125455, “Novel anthraquinone inhibitors of human leukocyte elastase and cathepsin G” (J Med Chem, 1992).

The target of experiment [1] is T1, Chymotrypsin-like elastase family member 2A (Sus scrofa) (UniProt P08419).
T1 sequence (whole entry): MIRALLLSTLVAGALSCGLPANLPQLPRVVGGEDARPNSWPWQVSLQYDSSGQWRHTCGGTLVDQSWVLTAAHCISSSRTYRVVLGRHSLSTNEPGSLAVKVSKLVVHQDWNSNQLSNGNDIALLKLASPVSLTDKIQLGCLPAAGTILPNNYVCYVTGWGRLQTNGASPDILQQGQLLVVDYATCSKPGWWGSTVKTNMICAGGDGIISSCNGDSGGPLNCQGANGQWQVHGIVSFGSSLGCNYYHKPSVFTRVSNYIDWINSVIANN
The experiment in a line: Inhibitory activity against Porcine Pancreatic Elastase (PPE) at 58 uM concentration.

Experiment [2] has as its target T2, Neutrophil elastase (Homo sapiens) (UniProt P08246).
T2 sequence (whole entry): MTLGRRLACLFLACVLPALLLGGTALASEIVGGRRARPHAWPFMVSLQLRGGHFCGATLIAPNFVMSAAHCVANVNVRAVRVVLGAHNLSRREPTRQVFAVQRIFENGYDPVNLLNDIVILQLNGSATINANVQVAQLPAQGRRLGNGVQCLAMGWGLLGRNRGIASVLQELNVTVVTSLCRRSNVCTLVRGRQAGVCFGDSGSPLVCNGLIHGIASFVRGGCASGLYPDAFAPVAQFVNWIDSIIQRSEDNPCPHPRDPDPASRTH
Put plainly: Inhibitory activity against Human Leukocyte Elastase (HLE) at 58 uM concentration.

Experiment [3] deals with T3, Cathepsin G (Homo sapiens) (UniProt P08311).
T3 sequence (whole entry): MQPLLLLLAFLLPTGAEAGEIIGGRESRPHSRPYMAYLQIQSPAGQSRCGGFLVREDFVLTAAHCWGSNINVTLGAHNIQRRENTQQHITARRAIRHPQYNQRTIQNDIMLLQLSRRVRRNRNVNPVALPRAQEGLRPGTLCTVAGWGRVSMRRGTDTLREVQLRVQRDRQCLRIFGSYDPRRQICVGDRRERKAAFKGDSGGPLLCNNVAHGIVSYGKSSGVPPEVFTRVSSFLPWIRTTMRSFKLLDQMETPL
The experiment in a line: Inhibitory activity against Cathepsin G (CatG) at 58 uM concentration.

The target in experiment [4] is Chymotrypsinogen A (Bos taurus) (UniProt P00766). The experiment in a line: Inhibitory activity against Chymotrypsinogen at 58 uM concentration.
Experiment [5] addresses T1, Chymotrypsin-like elastase family member 2A (Sus scrofa). Put plainly: Inhibitory activity against Porcine Pancreatic Elastase (PPE) at 86 uM concentration; NI = no inhibition.
For experiment [6], the target named is T3, Cathepsin G (Homo sapiens). Put plainly: Inhibitory activity against Cathepsin G (CatG) at 86 uM concentration.
The target of experiment [7] is T2, Neutrophil elastase (Homo sapiens). Put plainly: Inhibitory activity against Human Leukocyte Elastase (HLE) at 86 uM concentration; NI = no inhibition.
Experiment [8] concerns the target T4, Cathepsin G (Homo sapiens, UniProt P08311).
T4 sequence (P08311 whole entry): T3 sequence (whole entry)
Put plainly: Compound was tested for the enzyme inhibitory activity against Cathepsin G (CatG); NI = no inhibition.

For experiment [9], the target named is T5, Neutrophil elastase (Homo sapiens, UniProt P08246).
T5 sequence (P08246 whole entry): T2 sequence (whole entry)
Put plainly: In vitro inhibition of human leukocyte elastase.

Experiment [10] deals with T5, Neutrophil elastase. Put plainly: HLE-inhibitor (Human Leukocyte Elastase) dissociation constant determined by using Dixon Plot.
Experiment [11] deals with T5, Neutrophil elastase. Put plainly: Compound was tested for the enzyme inhibitory activity against Human Leukocyte Elastase (HLE).
The target of experiment [12] is T1, Chymotrypsin-like elastase family member 2A (Sus scrofa). Put plainly: Inhibitory activity against Porcine Pancreatic Elastase (PPE) at 62 uM concentration.
Experiment [13] addresses Chymotrypsinogen A (Bos taurus) (UniProt P00766). The experiment in a line: Inhibitory activity against Chymotrypsinogen at 62 uM concentration. The note with it: Sus scrofa.
Experiment [14] deals with T3, Cathepsin G (Homo sapiens). The experiment in a line: Inhibitory activity against Cathepsin G (CatG) at 62 uM concentration; NI = no inhibition.
Experiment [15] addresses T2, Neutrophil elastase (Homo sapiens). Put plainly: Inhibitory activity against Human Leukocyte Elastase (HLE) at 62 uM concentration.
Experiment [16] deals with T5, Neutrophil elastase. Put plainly: Compound was tested for the enzyme inhibitory activity against Human Leukocyte Elastase (HLE) at 62 uM concentration.
For experiment [17], the target named is T3, Cathepsin G (Homo sapiens). Put plainly: Inhibitory activity against Cathepsin G (CatG) at 62 uM concentration.
The target in experiment [18] is T1, Chymotrypsin-like elastase family member 2A (Sus scrofa). The experiment in a line: Inhibitory activity against Porcine Pancreatic Elastase (PPE) at 62 uM concentration; NI = no inhibition.
For experiment [19], the target named is T4, Cathepsin G. The experiment in a line: Compound was tested for the enzyme inhibitory activity against Cathepsin G; NI = no inhibition.
Experiment [20] deals with T5, Neutrophil elastase. The experiment in a line: Compound was tested for the enzyme inhibitory activity against Human Leukocyte elastase.
The target in experiment [21] is T3, Cathepsin G (Homo sapiens). The experiment in a line: Inhibitory activity against Cathepsin G (CatG) at 30 uM concentration; NI = no inhibition.
Experiment [22] has as its target T1, Chymotrypsin-like elastase family member 2A (Sus scrofa). Put plainly: Inhibitory activity against Porcine Pancreatic Elastase (PPE) at 30 uM concentration.
Experiment [23] has as its target T2, Neutrophil elastase (Homo sapiens). Put plainly: Inhibitory activity against Human Leukocyte Elastase (HLE) at 30 uM concentration.
Experiment [24] deals with Chymotrypsinogen A (Bos taurus) (UniProt P00766). The experiment in a line: Inhibitory activity against Chymotrypsinogen at 30 uM concentration.
The target is the same in experiment [25]. Put plainly: Inhibitory activity against Chymotrypsinogen at 63 uM concentration. In outline: (§1)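 Percent inhibition of enzyme activity at a single inhibitor concentration. Assays run at 25 °C in 0.1 M HEPES, 0.5 M NaCl, pH 7.5, with 9-11% DMSO. The method otherwise follows an earlier report.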
Experiment [26] deals with T1, Chymotrypsin-like elastase family member 2A (Sus scrofa). The experiment in a line: Inhibitory activity against Porcine Pancreatic Elastase (PPE) at 63 uM concentration. In outline: as §1
The target of experiment [27] is T3, Cathepsin G (Homo sapiens). The experiment in a line: Inhibitory activity against Cathepsin G (CatG) at 63 uM concentration. In outline: as §1
In experiment [28] the target is T2, Neutrophil elastase (Homo sapiens). Put plainly: Inhibitory activity against Human Leukocyte Elastase (HLE) at 63 uM concentration. In outline:
as §1

The target of experiment [29] is T4, Cathepsin G. The experiment in a line: Compound was tested for the enzyme inhibitory activity against Cathepsin G.
The target in experiment [30] is T4, Cathepsin G. The experiment in a line: Inhibition of Cathepsin G (CatG).
The target of experiment [31] is Chymotrypsinogen A (Bos taurus) (UniProt P00766). Put plainly: Inhibitory activity against Chymotrypsinogen at 62 uM concentration; NI = no inhibition. The note with it: Sus scrofa.
Experiment [32] concerns the target T5, Neutrophil elastase. The experiment in a line: Compound was tested for the enzyme inhibitory activity against Human Leukocyte Elastase (HLE); NI = no inhibition.
Experiment [33] deals with T1, Chymotrypsin-like elastase family member 2A (Sus scrofa). Put plainly: Inhibitory activity against Porcine Pancreatic Elastase (PPE) at 70 uM concentration; NI = no inhibition.
Experiment [34] addresses T2, Neutrophil elastase (Homo sapiens). Put plainly: Inhibitory activity against Human Leukocyte Elastase (HLE) at 70 uM concentration; NI = no inhibition.
For experiment [35], the target named is Chymotrypsinogen A (Bos taurus) (UniProt P00766). Put plainly: Inhibitory activity against Chymotrypsinogen at 70 uM concentration; NI = no inhibition. The note with it: Sus scrofa.
The target of experiment [36] is T3, Cathepsin G (Homo sapiens). The experiment in a line: Inhibitory activity against Cathepsin G (CatG) at 70 uM concentration.

Activity calls are given as the source filed them. No cut-off for these calls is given here.

On to `O=C(O)c1cc(O)c2c(c1)C(=O)c1cc(O)cc(O)c1C2=O`, for which the inhibition in [1] came out at 9%; in [2], 21%; in experiment [3], 14%; in [4], 3%.
On to `O=C(O)c1cc(O)c2c(c1)C(=O)c1cccc(O)c1C2=O`, for which the inhibition entry in [5] and in [7] was “inactive” throughout. This compound returned an inhibition in [6] of 22%.
Regarding `CCc1ccc2c(c1)C(=O)c1ccccc1C2=O`, in experiment [8], the half-maximal inhibitory concentration (IC50) entry is recorded as “Not Active”.
Compound `CCCCc1ccc2c(c1O)C(=O)c1c(OC)cccc1C2=O` gave an IC50 in experiment [9] of 5.9 µM.
Compound `CCCCOC(=O)Oc1cc(C)cc2c1C(=O)c1c(OC(=O)OCCCC)cc(OC)cc1C2=O` displayed a Ki in experiment [10] of 2.8 µM. In addition, 2.5 µM corresponded to half-maximal inhibition in experiment [11] (IC50).
`CC(=O)Oc1cc(OC(C)=O)c2c(c1)C(=O)c1cc(C)cc(OC(C)=O)c1C2=O` [EMODIN TRIACETATE]: the values for the inhibition in experiment [12], in experiment [13] and in [15] were 22%, 3% and 79%, respectively. The inhibition entry in [14] is “inactive”. The half-maximal inhibitory concentration (IC50) in [16] was 13 µM.
For the compound `CCCOc1cc(O)c2c(c1)C(=O)c1cc(C)cc(O)c1C2=O`, the inhibition in [15] was determined as 100%; in experiment [17], 35%. The inhibition entry in experiment [18] was “inactive”. In experiment [16], this compound showed a 50% inhibitory concentration (IC50) of 5.9 µM.
Take `O=C1c2ccccc2C(=O)c2c1ccc(Cc1ccccc1)c2O`: the figures for the half-inhibitory concentration (IC50) entry in [19] and in [20] were “Not Active” and 6.6 µM, respectively.
For the compound `COc1cc(OC)c2c(c1)C(=O)c1cc(C)cc(OC)c1C2=O`, in experiment [21], the inhibition entry was “inactive”. Further, the inhibition in experiment [22] amounted to 4%; in experiment [23] it was 16%; in [24] it was 6%.
Take `O=C1c2cccc(O)c2C(=O)c2c(O)cc(CO)cc21`: the inhibition was 13% in experiment [25], 18% in experiment [26], 3% in [27] and 21% in experiment [28].
`CCCCCCc1ccc2c(c1O)C(=O)c1c(OC)cccc1C2=O`: the IC50 in experiment [29] is > 60 µM; in experiment [20] it was 6 µM.
As to `CCCc1ccc2c(c1O)C(=O)c1c(OC)cccc1C2=O`, the IC50 in experiment [9] was 8.7 µM; in experiment [30], > 60 µM.
In the case of `CCCCCc1ccc2c(c1O)C(=O)c1c(OC)cccc1C2=O`, the 50% inhibitory concentration (IC50) is 6.1 µM in [9] and > 60 µM in [30].
Consider `O=C1c2cc(O)cc(O)c2C(=O)c2c(O)cc(CO)cc21`, for which the inhibition worked out at 4% in experiment [12], 26% in experiment [15] and 22% in experiment [17]. In addition, the inhibition result in experiment [31] is “inactive”.
As for `COc1cccc2c1C(=O)c1c(ccc(CC3CO3)c1O)C2=O` (stereo unspecified), the half-maximal inhibitory concentration (IC50) result in experiment [8] and in experiment [32] was “Not Active” each time.
Consider `Cc1ccc2c(c1O)C(=O)c1ccccc1C2=O`, for which the results for the 50% inhibitory concentration (IC50) in experiment [29] and in [20] were > 60 µM and 11 µM, respectively.
Consider `CC(=O)Oc1cccc2c1C(=O)c1c(OC(C)=O)cc(C(=O)O)cc1C2=O`, for which the inhibition entry in experiment [33], in experiment [34] and in [35] was “inactive” in each case. The compound further yielded an inhibition in experiment [36] of 5%.
For the compound `O=C1c2cccc(O)c2C(=O)c2c1ccc(Cc1ccccc1)c2O`, the IC50 in experiment [9] was determined as 13 µM. This lies in the double-digit micromolar range.
Still for that read-out and setting: to `CCCCc1ccc2c(c1O)C(=O)c1c(O)cccc1C2=O` belongs 6.4 µM; to `CCCc1ccc2c(c1O)C(=O)c1c(O)cccc1C2=O`, 4.2 µM.

As a reminder, the inhibition is the percentage by which the read-out fell short of the control. For orientation: IC50 means the concentration at which inhibition is half-maximal. Read a low IC50 as greater potency. Broadly, the Ki is the dissociation constant of the complex between target and ligand, obtained from inhibition or displacement.
